Screening data: PubChem BioAssay, several laboratories
A selection: hits, their analogues and other compounds. The true share with any hit is near 4.2%.
ANO1 block: TMEM16A chloride channel inhibitors, primary screen, cell-based, HTS. Anoctamin-1 (Mus musculus), Q8BHY3. HEK293 TMEM16A/YFP iodide influx fluorescence, ionomycin. normalized B-score (activity score, 25-100; higher = stronger inhibition) at 10 µM. hit rate 1.2% among 310,000. AID 588511, 2011;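 active = ratio plate-corrected score three or more library SD toward inhibition, starting fluorescence score within five deviations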;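 also: score derived from kinetic fluorescence span divided by baseline fluorescence per well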
CHOP inhibitor: inhibitors of CHOP promoter induction, primary screen, cell-based, unfolded protein response, luciferase reporter. CHO-K1 CHOP-promoter luciferase, tunicamycin-induced, 15-18 h. inhibition, % at 10 µM. hit rate 3.8% among 220,000. AID 2732, 2010;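 active = compounds that reduced the stress-induced luciferase reporter signal by more than about 70% of percent inhibition, limit read from the data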;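 also: 0% = tunicamycin plus vehicle and 100% = wells without tunicamycin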
Lipid droplet: inhibitors of hepatocyte lipid droplet formation, primary screen, imaging, high-throughput imaging, BODIPY stain. AID 1656, 2009. inhibition, % at 6.5 µM. AML12 mouse hepatocytes, oleate lipid droplets. hit rate 0.4% among 240,000;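 active = lipid droplet intensity inhibited by at least 50%, with more than 500 cells counted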
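Assay system: AML12 hepatocytes (mouse); Probe or stimulus: oleic acid at 100 µM to induce lipid droplet formation; Dosing: compound at 6.5 µM only; Schedule: compound with oleate, overnight; Detection: fluorescence imaging, 20x objective, two fields per well; Measure: % inhibition of lipid droplet signal.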
UPR CHOP act: activators of apoptotic CHOP UPR arm, primary screen, cell-based, CHO-CHOP luciferase reporter, luminescence, uHTS. UPR activation; percent of tunicamycin response over DMSO baseline. activation, % at 10 µM. hit rate 0.34% among 330,000;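 active = at 10 µM dose, activation of 40% or more, normalized to positive control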;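 also: 100% = tunicamycin at 10 µg/mL and 0% = DMSO alone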
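Test system: CHO-CHOP cells, stable luciferase reporter of PERK-eIF2a-CHOP signalling | Quantity: 500 CHO-CHOP cells per well | Buffer or medium: F12 plus 10% serum | Compound dosing: 10 µM single point, 0.5% DMSO | Schedule: 6 h compound treatment, 37 °C | Signal: Luciferase luminescence | Control set: Tunicamycin high control, DMSO low control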
ANO1 activ: TMEM16A chloride channel activators or potentiators, primary screen, cell-based, HTS; Anoctamin-1 (Mus musculus), Q8BHY3; HEK293 TMEM16A/YFP-H148Q/I152L, iodide quench fluorescence; active compounds read low; B-score at 10 µM; hit rate 0.3% among 340,000; AID 623877, 2012;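 active = fluorescence-ratio B-score plate-corrected deviation score at least 3 library SD below zero, with starting fluorescence score within 5 deviations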;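 also: channel opened by trigger with iodide after compound preincubation; score built on the fluorescence ratio of max minus min over baseline; more negative score means more quench and so TMEM16A activation or potentiation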
UPR XBP1 act: activators of adaptive XBP1 UPR arm, primary screen, cell-based, CHO-XBP1 luciferase reporter, luminescence, uHTS | IRE1-XBP1 UPR activation; percent of tunicamycin response, DMSO as zero | hit rate 0.33% among 330,000 | activation, % at 20 µM;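 active = versus positive control, 20 µM dose yields 30% or more activation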;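 also: 100% = tunicamycin at 10 µg/mL and 0% = DMSO only wells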
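incubation = overnight seeding at 37 °C, 6 h compound treatment at 37 °C | assay system = CHO-XBP1 cells stably carrying IRE1-XBP1-driven luciferase reporter | input = 1000 cells per well | detection = luciferase luminescence | dosing = single point, 20 µM final compound, 1% DMSO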
TMEM16A reconf: TMEM16A chloride channel inhibitors, confirmation, cell-based, re-confirmation. shares compounds with ANO1 block. HEK293 TMEM16A/YFP-H148Q, iodide quench fluorescence; ionomycin added to raise cell calcium. inhibition, % at 10 µM. hit rate 39% among 2,300. AID 652189, 2013;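 active = mean duplicate percent inhibition, scaled so buffer wells are 0 and the reference blocker 100, over three buffer SD above buffer mean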
HEK293 Ca mobil: calcium mobilization in TMEM16A/YFP HEK293 cells, confirmation, counter-screen for TMEM16A inhibitor project; hit rate 2% among 2,300; shares compounds with ANO1 block; AID 652231, 2013; Fluo4 calcium mobilization; calcium response (% of ionomycin), % at 10 µM;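 active = duplicate-averaged calcium signal over 20% of the ionomycin maximum, relative to buffer baseline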;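 also: each well's signal is peak minus trough fluorescence divided by its pre-addition baseline; 0% = buffer wells and 100% = ionomycin wells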
Parental YFP cnt: iodide YFP quench changes in parental YFP-HEK293, counter-screen for TMEM16A inhibitor project, cell-based. shares compounds with ANO1 block. ionomycin. YFP ratio F(max-min)/F0 at 10 µM. 2,300 tested, under 10 active;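 active = yellow fluorescent protein signal ratio exceeding the buffer control mean by over 5 SD of those controls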;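 also: ratio is mean of duplicate wells from kinetic YFP trace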
ClC-1 inh: ClC-1 chloride channel inhibition, selectivity assay for TMEM16A inhibitor project, cell-based, voltage-dependent ClC-1; CHO ClC-1-YFP, iodide influx fluorescence quench; iodide control reads 0, buffer control 100; AID 652236, 2013; shares compounds with ANO1 block; 2,300 tested, under 10 active; ratio percent, % at 10 µM;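 active = duplicate-mean ratio percent above the mean of iodide-only control wells, which defines zero, plus 5 of their SD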;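 also: higher percent means stronger block of ClC-1 iodide influx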
The depositor's hits bear a star; i = inactive; x = not tested or not shown.

SMILES	ANO1 block	CHOP inhibitor	Lipid droplet	UPR CHOP act	ANO1 activ	UPR XBP1 act	TMEM16A reconf	HEK293 Ca mobil	Parental YFP cnt	ClC-1 inh
COc1cccc(C(=O)NC(C)c2ccc(-c3ccccc3)cc2)c1OC (stereo not given)	25*	x	-49	2	i	-4	24%*	i	-1.1	-10
O=C(Nc1ccc(N2CCOCC2)cc1)c1ccc2nc(-c3ccco3)c(-c3ccco3)nc2c1	i	52	13	6	i	19	x	x	x	x
CCOC(=O)CSc1nc2ccccc2c(=O)n1Cc1ccco1	i	23	x	-2	i	0	x	x	x	x
C[C@H](CO)N1C[C@H](C)[C@@H](CN(C)S(=O)(=O)c2cn(C)cn2)Oc2ccc(NC(=O)Cc3ccccc3)cc2C1=O	x	x	x	2	i	-1	x	x	x	x
COc1cc2cc(CCCOC(=O)c3ccco3)oc(=O)c2cc1OC	x	x	x	0	i	2	x	x	x	x
COc1ccc(NC(=O)NC23CC4(C)CC(C)(CC(C)(C4)C2)C3)cc1OC	25*	64	-24	7	i	-1	i	i	-1.3	3
O=C(Nc1nc(-c2ccccc2)cs1)c1ccc2c(=O)n3c(nc2c1)CCCCC3	100*	28	-4	4	i	2	i	i	-1.2	-2
CCN(CC)S(=O)(=O)c1ccc(C)c(NC(=O)COC(=O)C=C(C)C)c1	i	-1	27	0	i	-1	x	x	x	x
COc1ccc(OC)c(/C=C/C(=O)N2CCN(S(=O)(=O)c3ccc(C)cc3C)CC2)c1	x	x	x	-1	i	-2	x	x	x	x
COc1ccc(C=C(NC(=O)c2ccccc2)C(=O)O)cc1OC	x	x	x	x	i	x	x	x	x	x
O=C(Nc1ccc(Cl)cc1)c1cccs1	25*	-16	5	3	i	1	i	i	-1.1	-15
CCOC(=O)N1CCN(C(=O)c2cc(COc3ccc4ncccc4c3)on2)CC1	25*	41	-73	4	i	-3	31%*	i	-0.96	-26
CN1/C(=C/c2cccc[n+]2CCO)Sc2ccccc21	i	x	0	-2	i	0	x	x	x	x
Cc1ccc(N=C2NC(=O)/C(=C/c3cccnc3)S2)c(C)c1	i	25	-4	1	i	1	x	x	x	x
COc1cc2cc3c(N)c(C(=O)NCc4ccco4)sc3nc2cc1OC	i	-4	x	2	i	3	x	x	x	x
CC1CCCN(c2ccc(C(=O)NCc3ccccc3)cn2)C1 (stereo not given)	i	25	0	6	i	19	x	x	x	x
Cc1cc(C)c2c(ccc3ccccc32)n1	x	x	x	x	i	x	x	x	x	x
O=C1/C(=C/c2ccccc2F)SC(=S)N1CCC(=O)N1CCCCC1CCO (stereo not given)	i	x	-11	1	i	-4	x	x	x	x
CCC(CO)Oc1cc(NC(=O)c2ccc(OC)cc2)c2ncn(C(C)C)c2c1 (stereo not given)	x	x	x	0	i	-2	x	x	x	x
COc1ccccc1NC(=S)NC(=O)Cc1ccc(Cl)cc1	i	x	8	0	i	-2	x	x	x	x
CN(CC(=O)Nc1ccc(F)c(F)c1F)C(=O)/C=C/c1ccco1	x	x	x	1	i	5	x	x	x	x
Cc1ccccc1CSc1nc(C(C)(C)C)cc(=O)[nH]1	i	4	-8	1	i	-1	x	x	x	x
Cc1ccc(-n2c(C)cc(C(=O)COc3c(CO)cc(F)cc3CO)c2C)cc1C	25*	38	0	2	i	-1	32%*	i	-1.1	-4
CN(Cc1cccs1)c1ncnc2sccc12	25*	65	-47	2	i	2	i	i	-1.1	-18
COc1ccc(CNC(=O)c2csc(Cc3ccc(Cl)cc3)n2)cc1	100*	72*	x	-1	i	0	i	i	-1.2	-10
SMILES	ANO1 block	CHOP inhibitor	Lipid droplet	UPR CHOP act	ANO1 activ	UPR XBP1 act	TMEM16A reconf	HEK293 Ca mobil	Parental YFP cnt	ClC-1 inh
Cc1ccc(N(C(=O)c2snc(C(N)=O)c2N)C(C(=O)NCc2ccccc2)c2ccncc2)c(C)c1 (stereo not given)	i	x	-9	1	i	1	x	x	x	x
N#Cc1ccccc1OCC(=O)NCCNC(=O)COc1ccccc1C#N	i	x	x	1	i	-1	x	x	x	x
CCn1c(SCC(=O)N2CCOCC2)nc2oc3c(Cl)cc(Cl)cc3c(=O)c2c1=O	i	-66	x	18	x	-1	32%*	i	-0.31	10
CC(C(=O)Nc1ccc(N2CCOCC2)cc1)N1C(=O)NC(C)(C)C1=O (stereo not given)	x	x	x	1	i	-1	x	x	x	x
O=C(CCc1ccccc1)NNC(=S)NC(=O)c1ccc(Cl)cc1	100*	56	0	-1	x	2	25%*	65%*	-0.89	-19
CCOC(=O)c1sc(NC(=O)C2CCCO2)c(C(=O)OCC)c1C (stereo not given)	x	x	0	x	x	x	x	x	x	x
O=C(COc1ccc(F)cc1)c1ccc2c(c1)CCCC2	100*	x	x	6	i	9	i	i	-1.1	-20
CN1CCN(C(=O)/C(=C/c2ccccc2)c2ccccc2)CC1	25*	2	-2	0	i	0	i	i	-0.95	-2
O=C(CSc1ccc(Cl)cc1)N1CCN(c2ncc(C(F)(F)F)cc2Cl)CC1	100*	24	5	-1	i	0	i	i	-0.93	2
COc1ccc(NC(=O)CN(C)C(=O)Cc2c(C)nc3ccccc3c2C)cc1	i	x	x	0	i	2	x	x	x	x
